Test results: ChEMBL document CHEMBL4725282, “Discovery of a Conformationally Constrained Oxazolidinone with Improved Safety and Efficacy Profiles for the Treatment of Multidrug-Resistant Tuberculosis” (J Med Chem, 2020)

Tests used:
[1] = Toxicity in male Sprague-Dawley rat assessed as change in mean platelet volume at 150 mg/kg/day, po administered for 4 weeks followed by 2 week recovery period (Rvb =7.0 +/- 0.4 fL); format: organism-based; settings: in vivo, 672 h
[2] = target: Cytochrome P450 2C9 (Homo sapiens, UniProt P11712); assay: Inhibition of CYP2C9 in human liver microsomes after 20 mins by LC-MS/MS analysis; format: ADME
[3] = Toxicity in female Sprague-Dawley rat assessed as changes in neuropsychic symptoms at 50 to 450 mg/kg/day, po administered for 4 weeks followed by 2 week recovery period measured during last 24 hrs of recovery period; format: organism-based; settings: in vivo, 672 h, dose 50-450 mg/kg/day
Summary of the method: (§1)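 SD rats, 6-7 weeks old (96 in total), split into vehicle, 50, 150 and 450 mg/kg/day groups of 12 females and 12 males each, given oral doses once daily for 4 weeks, then 2 weeks of recovery. Mortality, body weight, food intake, eyes, urine and neuropsychic signs were observed. Organ and bone marrow histopathology was done on 8 rats per sex per group after the last dose and on the remaining 4 per sex after 14 days of recovery.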

[4] = Toxicity in male Sprague-Dawley rat assessed as change in mean corpuscular hemoglobin at 150 mg/kg/day, po administered for 4 weeks followed by 2 week recovery period (Rvb =18.3 +/- 0.4 pg); format: organism-based; settings: in vivo, 672 h
[5] = Toxicity in male Sprague-Dawley rat assessed as ophthalmic changes at 50 to 450 mg/kg/day, po administered for 4 weeks measured post last dose; format: organism-based; settings: in vivo, 672 h, dose 50-450 mg/kg/day
[6] = Toxicity in male Sprague-Dawley rat assessed as body weight loss at 50 to 450 mg/kg/day, po administered for 4 weeks measured at 1 week interval; format: organism-based; settings: in vivo, 672 h, dose 50-450 mg/kg/day; summary of the method: as §1
[7] = Toxicity in female Sprague-Dawley rat assessed as histopathological changes at 50 to 450 mg/kg/day, po administered for 4 weeks followed by 2 week recovery period; format: organism-based; settings: in vivo, 672 h, dose 50-450 mg/kg/day; summary of the method: as §1
[8] = Toxicity in female Sprague-Dawley rat assessed as change in hemoglobin count at 450 mg/kg/day, po administered for 4 weeks followed by 2 week recovery period (Rvb =136 +/- 7 g/L); format: organism-based; settings: in vivo, 672 h
[9] = Toxicity in male Sprague-Dawley rat assessed as change in hematocrit level at 150 mg/kg/day, po administered for 4 weeks followed by 2 week recovery period (Rvb =45.2 +/- 1.7 %); format: organism-based; settings: in vivo, 672 h
[10] = Toxicity in male Sprague-Dawley rat assessed as change in mean platelet volume at 450 mg/kg/day, po administered for 4 weeks followed by 2 week recovery period (Rvb =7.0 +/- 0.4 fL); format: organism-based; settings: in vivo, 672 h
[11] = Toxicity in female Sprague-Dawley rat assessed as abnormalities in urine at 50 to 450 mg/kg/day, po administered for 4 weeks followed by 2 week recovery period measured within last 7 days of recover period; format: organism-based; settings: in vivo, 672 h, dose 50-450 mg/kg/day
Summary of the method: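 SD rats, 6-7 weeks, 12 male and 12 female per group. Oral dosing once daily at 50, 150 or 450 mg/kg/day or vehicle for 4 weeks, then 2-week recovery. 8 per sex dissected after last dose, remaining 4 per sex after 14-day recovery. Body weight, urine, food intake and clinical signs monitored.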

[12] = Toxicity in female Sprague-Dawley rat assessed as effect on food consumption at 50 to 450 mg/kg/day, po administered for 4 weeks measured at 1 week interval; format: organism-based; settings: in vivo, 672 h, dose 50-450 mg/kg/day; summary of the method: as §1
[13] = Toxicity in male Sprague-Dawley rat assessed as histopathological changes in bone marrow at 450 mg/kg/day, po administered for 4 weeks measured post last dose; format: organism-based; settings: in vivo, 672 h
[14] = Toxicity in male Sprague-Dawley rat assessed as change in hematocrit level at 50 mg/kg/day, po administered for 4 weeks followed by 2 week recovery period (Rvb =45.2 +/- 1.7 %); format: organism-based; settings: in vivo, 672 h
[15] = Toxicity in female Sprague-Dawley rat assessed as ophthalmic changes at 50 to 450 mg/kg/day, po administered for 4 weeks followed by 2 week recovery period; format: organism-based; settings: in vivo, 1008 h, dose 50-450 mg/kg/day, time 6 weeks; summary of the method: as §1
[16] = Stability in human liver microsome at 1 uM measured after 30 mins in absence of NADPH by LC-MS/MS analysis; format: ADME; settings: liver microsomes, read-out: Stabilty
Summary of the method: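 Liver microsomes (male CD-1 mouse or pooled human), 1 mg/mL protein, compound 1 µM, 37°C with shaking. Started with 1 mM NADPH or run without cofactor. Quenched with ice-cold ACN/MeOH containing internal standard. Parent quantified by LC-MS/MS; 30 min concentration normalised to time zero.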

[17] = Toxicity in female Sprague-Dawley rat assessed as change in lymphocyte level at 150 mg/kg/day, po administered for 4 weeks followed by 2 week recovery period (Rvb =76.9 +/- 4.6 %); format: organism-based; settings: in vivo, 672 h
[18] = Half life in Sprague-Dawley rat hepatocytes at 2 uM by LC-MS/MS analysis; format: ADME, cell-based, Hepatocyte
Summary of the method: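 Hepatocytes (male CD-1 mouse, male SD rat, male beagle dog, male cynomolgus monkey, pooled human), final 1 μM compound and 1 million cells/mL, made by mixing 2 μM compound with 2 million cells/mL. Incubated at 37 °C in a CO2 incubator; sampled at 0, 15, 30, 60, 90 and 120 min. Quenched with methanol/ACN containing 0.1% formic acid. Parent remaining measured by LC-MS/MS.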

[19] = Toxicity in female Sprague-Dawley rat assessed as change in hematocrit level at 50 mg/kg/day, po administered for 4 weeks followed by 2 week recovery period (Rvb =41.1 +/- 1.4 %); format: organism-based; settings: in vivo, 672 h
[20] = Toxicity in female Sprague-Dawley rat assessed as change in hematocrit level at 450 mg/kg/day, po administered for 4 weeks followed by 2 week recovery period (Rvb =41.1 +/- 1.4 %); format: organism-based; settings: in vivo, 672 h
[21] = Toxicity in male Sprague-Dawley rat assessed as change in hemoglobin count at 150 mg/kg/day, po administered for 4 weeks followed by 2 week recovery period (Rvb =144 +/- 5 g/L); format: organism-based; settings: in vivo, 672 h
[22] = Toxicity in male Sprague-Dawley rat assessed as changes in neuropsychic symptoms at 50 to 450 mg/kg/day, po administered for 4 weeks followed by 2 week recovery period measured during last 24 hrs of recovery period; format: organism-based; settings: in vivo, 672 h, dose 50-450 mg/kg/day
Summary of the method: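 SD rats aged 6-7 weeks, 12 male and 12 female per group, in four groups: vehicle control, 50, 150 and 450 mg/kg/day. Dosing was oral, once daily, for 4 weeks, then a 2-week recovery period. Clinical symptoms were observed starting before administration. 8 per sex were dissected after the last dose and the remaining 4 per sex after 14 days of recovery.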

[23] = Toxicity in male Sprague-Dawley rat assessed as change in reticulocyte level at 450 mg/kg/day, po administered for 4 weeks followed by 2 week recovery period (Rvb =2.48 +/- 0.34 %); format: organism-based; settings: in vivo, 672 h
[24] = Toxicity in female Sprague-Dawley rat assessed as change in mean platelet volume at 450 mg/kg/day, po administered for 4 weeks followed by 2 week recovery period (Rvb =7.1 +/- 0.5 fL); format: organism-based; settings: in vivo, 672 h
[25] = Toxicity in male Sprague-Dawley rat assessed as change in mean corpuscular volume at 50 mg/kg/day, po administered for 4 weeks followed by 2 week recovery period (Rvb =57.5 +/- 2.0 fL); format: organism-based; settings: in vivo, 672 h

Chain of Cytochrome P450 2C9 (P11712 whole entry): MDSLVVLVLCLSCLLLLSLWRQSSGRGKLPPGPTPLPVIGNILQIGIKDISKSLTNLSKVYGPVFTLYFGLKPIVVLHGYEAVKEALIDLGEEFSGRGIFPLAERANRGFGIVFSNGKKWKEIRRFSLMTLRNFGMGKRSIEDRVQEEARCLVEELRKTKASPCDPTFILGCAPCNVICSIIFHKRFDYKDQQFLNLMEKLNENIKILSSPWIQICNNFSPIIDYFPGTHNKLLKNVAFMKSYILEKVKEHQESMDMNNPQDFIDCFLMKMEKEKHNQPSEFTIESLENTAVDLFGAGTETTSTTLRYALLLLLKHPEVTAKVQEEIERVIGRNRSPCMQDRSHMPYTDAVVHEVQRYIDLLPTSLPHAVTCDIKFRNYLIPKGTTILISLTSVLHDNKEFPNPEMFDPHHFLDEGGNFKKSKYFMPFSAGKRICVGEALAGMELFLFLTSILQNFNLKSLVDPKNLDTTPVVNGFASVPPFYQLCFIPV

CC(=O)NC[C@@H]1OC(=O)N2c3cc(F)c(N4CCSCC4)cc3OC[C@@H]12
Activity [1]: 7 fL
IC50 [2]: > 50 µM
Activity [3]: Non-Toxic
Activity [4]: 18.5 pg
Activity [5]: Non-Toxic
Activity [6]: Non-Toxic
Activity [7]: Non-Toxic
Activity [8]: 122 g/L
Activity [9]: 44.5%
Activity [10]: 6.9 fL
Activity [11]: Non-Toxic
Activity [12]: Non-Toxic
Activity [13]: Non-Toxic
Activity [14]: 43.5%
Activity [15]: Non-Toxic
remaining at 0.5 h, 1 µM [16]: 81.5%
Activity [17]: 83%
half-life at 2 µM [18]: 1.67 h
Activity [19]: 38.7%
Activity [20]: 36.9%
Activity [21]: 141 g/L
Activity [22]: Non-Toxic
Activity [23]: 2.99%
Activity [24]: 7.5 fL
Activity [25]: 59.7 fL
